Assay outcomes as filed in PubChem.
Hits are enriched below; roughly 2% of the tested compounds scored in any of these assays.
ABHD4 inh: ABHD4 inhibitors, primary screen, biochemical, fluorescence polarization, mouse; purified mABHD4, FP-Rh probe fluorescence polarization; inhibition, % at 8.92 µM; (Lyso)-N-acylphosphatidylethanolamine lipase (Mus musculus), Q8VD66; 370,000 compounds, 0.54% hits;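 active = inhibition exceeding the mean over every tested compound plus 3 SD, cut at about 30% in these data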
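Assay system: wild-type mouse ABHD4 protein; compound: single nominal dose of 8.92 µM, 0.89% DMSO final; schedule: 45 min + 60 min at 25 °C; measured by: FP readout, ex 525 nm / em 598 nm; evaluation: % inhibition of FP-Rh probe binding versus controls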
TDP2 absorb: human TDP2 enzyme inhibitors, primary screen, biochemical, epi absorbance, recombinant enzyme | 370,000 compounds, 0.34% hits | inhibition, % at 12.8 µM | T5PNP hydrolysis, p-nitrophenol absorbance 415 nm | Tyrosyl-DNA phosphodiesterase 2 (Homo sapiens), O95551;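 active = inhibition above the mean of all tested compounds plus 3 SD, set per campaign, cut at about 25% in these data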
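System – recombinant human TDP2 · Amount – 120 nM TDP2 per well · Buffer or medium – Mg2+-containing Tris-HCl buffer, pH 7.5 · Reagent – T5PNP substrate, 5 mM · Dosing – 12.8 µM single point, 1% DMSO · Incubation – 2 h at 37 °C · Measured by – epi absorbance · Read-out basis – percent inhibition · Benchmarks – high control without enzyme, low control DMSO plus TDP2 · Repeats – singlicate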
SIAE primary: human SIAE inhibitors, primary screen, biochemical, fluorescence polarization, FP-Rh probe, 1536-well HTS | AID 1053197, 2014 | SIAE FP-Rh probe binding | inhibition, % at 9.66 µM | 370,000 compounds, 0.69% hits | Sialate O-acetylesterase (Homo sapiens), Q9HAT2;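 active = inhibition above a cutoff: mean of compounds within the control limits plus 3 SD of those, cut at about 17% in these data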
PAD4 FP inh: human PAD4 inhibitors, primary screen, biochemical, fluorescence polarization, 1536-well format; Protein-arginine deiminase type-4 (Homo sapiens), Q9UM07; recombinant PAD4, RCA probe fluorescence polarization; inhibition, % at 6.36 µM; 330,000 compounds, 0.41% hits; AID 485272, 2010;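 active = percent inhibition above a cutoff equal to the mean of all tested compounds plus 3 SD, cut at about 15% in these data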
TCR-CD3 inh: inhibitors of human TCR-CD3 interaction, primary screen, biochemical, fluorescence, TAMRA-labeled TCR probe. T-cell receptor (TCR). inhibition, % at 9.4 µM. 360,000 compounds, 0.37% hits. AID 651800, 2012; in the data active = inhibition above about 19%;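 note: recombinant mutant TCR 2C K166C tagged with TAMRA read by polarization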
HTRA1 inh: HTRA1 serine protease inhibitors, primary screen, biochemical, fluorescence polarization, HTS; Q92743; recombinant HTRA1, FP-rhodamine activity-based probe; inhibition, % at 5.96 µM; 340,000 compounds, 0.5% hits; AID 504803, 2011; in the data active = inhibition above about 36%
Target sequence (Q92743 whole entry, looked up): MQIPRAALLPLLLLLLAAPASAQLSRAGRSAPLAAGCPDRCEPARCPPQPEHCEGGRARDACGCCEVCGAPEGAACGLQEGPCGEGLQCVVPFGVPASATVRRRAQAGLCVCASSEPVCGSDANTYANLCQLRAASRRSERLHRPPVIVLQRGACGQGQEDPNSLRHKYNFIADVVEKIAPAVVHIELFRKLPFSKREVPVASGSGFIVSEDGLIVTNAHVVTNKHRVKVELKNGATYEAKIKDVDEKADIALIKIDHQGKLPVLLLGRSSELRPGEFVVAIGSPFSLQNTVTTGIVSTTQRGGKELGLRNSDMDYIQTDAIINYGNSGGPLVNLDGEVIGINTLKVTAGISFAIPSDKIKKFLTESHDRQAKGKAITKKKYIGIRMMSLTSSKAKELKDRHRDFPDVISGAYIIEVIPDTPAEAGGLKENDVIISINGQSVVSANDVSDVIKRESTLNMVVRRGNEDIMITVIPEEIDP
ABHD4 confirm: ABHD4 inhibitors, retest, confirmation, biochemical, fluorescence polarization, mouse; 1,800 compounds, 55% hits; inhibition, % at 8.92 µM; AID 720658, 2013; purified mABHD4, FP-Rh probe fluorescence polarization; shares compounds with ABHD4 inh;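 active = mean inhibition across replicates above the hit cutoff set in the primary screen, cut at about 30% in these data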
Hits are given with their value; n = inactive; x = not tested or not shown.

SMILES | ABHD4 inh | TDP2 absorb | SIAE primary | PAD4 FP inh | TCR-CD3 inh | HTRA1 inh | ABHD4 confirm
Oc1ccc(Cl)cc1C1=Nc2ccccc2N=C(c2ccco2)C1 | n | n | n | n | n | n | x
CN(Cc1ccccc1)C(=O)c1ncn2c1C(=O)N(C)CC2 | n | n | n | x | n | n | x
Cn1c(=O)c2[nH]c(N=Nc3ccc(N)cc3N)nc2n(C)c1=O | n | n | n | n | n | n | x
CC(=O)Oc1cc2c3c(c1)/C(=C1/SC(=S)NC1=O)C(=O)N3C(C)(C)C=C2C | 61.2 | n | n | n | n | n | 100.7
O=c1cc(O)c2ccc(O)cc2o1 | n | n | n | n | n | n | x
CC1=NN(c2nc(-c3ccccc3)cs2)C(=O)C1 | 49.4 | n | n | n | n | n | 145.9
CC(=O)Nc1ccc(/C=C/COC(C)=O)cc1C | n | n | n | x | x | x | x
CCN(CC)c1ccc(C=NNC(=O)Cc2cc(=O)[nH][nH]2)c(O)c1 | 32.9 | n | n | x | x | x | n
NC(N)=N/N=C(\N=Nc1ccccc1)c1ccc(Cl)cc1 | 43.7 | n | n | x | n | n | 55.0
Cc1c(Cl)cnc(NC(=O)COC(=O)c2cccc(S(=O)(=O)N3CCOCC3)c2)c1Cl | n | n | n | x | n | n | x
COc1cc(-c2nc(-c3ccccc3)c(-c3cccs3)[nH]2)cc(OC)c1OC | n | n | n | n | n | n | x
CCOC(=O)C1=NN(c2ccc(Cl)cc2)C(=O)C1 | n | n | n | n | n | n | x
Cc1ccc(NC(=O)C2CCCN2S(=O)(=O)c2cccnc2)cc1C (centres undefined) | n | n | n | x | x | x | x
COc1cc(OC)cc(C(=O)Nc2nc3ccccc3[nH]2)c1 | 36 | n | n | n | n | n | 31
O=C1/C(=C/c2ccco2)SC(=S)N1CC1CCCO1 (centres undefined) | 32 | n | n | n | n | x | n
COC(=O)c1cnc2c(c(C)nn2C)c1OC | n | n | n | n | n | x | x
Cc1ccc(Cl)c2c1NC(=O)C2=O | n | n | n | n | n | n | x
Oc1ccc(NC(=S)Nc2ccc(O)cc2)cc1 | 49 | n | n | n | n | n | n
OCC[C@H]1C[C@@H](O)[C@H](O)[C@]2(OCCc3ccccc32)O1 | 35.2 | n | n | n | n | n | n
CC/C(=N\Nc1ccnc2cc(Cl)ccc12)c1ccc(O)cc1 | n | n | n | n | n | n | x
CC(CNc1ccccc1O)C(=O)O (centres undefined) | 33.7 | n | n | n | n | n | n
CC(=O)c1cc(-c2csc(C=O)c2)c(=O)n2c1CCC2 | n | n | n | x | x | x | x
CCOc1ccc2[nH]c3c(N4CCc5ccccc5C4)ncnc3c2c1 | 34.9 | n | n | n | n | x | 53.3
O=C(CCNS(=O)(=O)c1ccccc1C(F)(F)F)NNC(=O)C1COc2ccccc2O1 (centres undefined) | 42 | n | n | n | n | n | n
CCN(CC(=O)Nc1ccc2c(c1)OCCO2)C(=O)c1ccc([N+](=O)[O-])s1 | n | n | n | n | n | n | x
Fc1ccc(C2=Nc3cccc4cccc(c34)N2)cc1 | n | n | n | n | n | n | x
